Measured values: PubChem BioAssay AID743257 (The Scripps Research Institute Molecular Screening Center, 2014)
About 1,900 (66%) of roughly 2,900 compounds were called active.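 How the source made its calls: active means mean inhibition across replicates above the hit cutoff set in the primary screen (cut at about 8.5% in these data); inactive means the rest.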 So high a share suggests a set chosen from earlier hits. The list is a sample of the results.

The compounds below were run against Disintegrin and metalloproteinase domain-containing protein 17 (Homo sapiens) (UniProt P78536) (assay: inhibition of human ADAM17 protease activity – biochemical, QFRET peptide cleavage, confirmation (AID 743257;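 further: 0% = DMSO wells and 100% = marimastat wells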)). Settings: recombinant ADAM17, EDANS/DABCYL QFRET peptide cleavage; at 6.95 µM; active compounds read high.
Summary of the method: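 Assay system – human ADAM17 enzyme, FRET peptide cleavage · Read-out – percent inhibition · Schedule – 30 min preincubation, 3 h reaction · Buffer or medium – 50 mM HEPES buffer, pH 7.5, with 0.01% Brij · Controls – DMSO wells and 1 µM marimastat wells as references · Measured by – fluorescence at ex 359 nm, em 460 nm · Dosing – 6.95 µM compound, single dose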

Chain of Disintegrin and metalloproteinase domain-containing protein 17 (Homo sapiens) (P78536 215-824 limits assumed): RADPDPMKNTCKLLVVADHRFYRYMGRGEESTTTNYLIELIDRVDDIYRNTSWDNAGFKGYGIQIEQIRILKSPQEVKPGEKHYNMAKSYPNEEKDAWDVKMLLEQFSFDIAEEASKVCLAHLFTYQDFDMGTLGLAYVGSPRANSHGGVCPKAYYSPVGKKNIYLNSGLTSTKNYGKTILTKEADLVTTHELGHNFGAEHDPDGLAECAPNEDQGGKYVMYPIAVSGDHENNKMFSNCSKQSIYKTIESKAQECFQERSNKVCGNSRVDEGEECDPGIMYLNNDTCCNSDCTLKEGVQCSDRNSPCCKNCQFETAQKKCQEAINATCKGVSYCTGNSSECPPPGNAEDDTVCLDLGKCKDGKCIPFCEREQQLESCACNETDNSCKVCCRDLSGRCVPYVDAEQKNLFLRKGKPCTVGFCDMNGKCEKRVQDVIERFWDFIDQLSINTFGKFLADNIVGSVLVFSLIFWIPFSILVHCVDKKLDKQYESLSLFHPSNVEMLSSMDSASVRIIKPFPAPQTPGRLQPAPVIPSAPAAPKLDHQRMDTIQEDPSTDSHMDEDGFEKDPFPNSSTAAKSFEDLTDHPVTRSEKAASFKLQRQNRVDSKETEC

SMILES | inhibition
COCCNC(=O)C(c1ccc(C)o1)N(Cc1ccccc1)C(=O)Cn1nnc2ccccc21 (stereo unspecified) | 1.74% (inactive)
O=C(CSc1nc(-c2ccccc2)cs1)Nc1cccc([N+](=O)[O-])c1 | 14.6% (active)
O=C(COC(=O)c1ccccc1)Nc1ccccc1Sc1ccccc1 | 10.7% (active)
COc1ccc(C(=O)NN2C(=O)C3C(c4ccccc4)C=CC(c4ccccc4)C3C2=O)cc1 (stereo unspecified) | 14% (active)
COc1ccc(C(N)c2csc(NC(=O)Nc3cccc(C(F)(F)F)c3)n2)cc1 (stereo unspecified) | 6.58% (inactive)
O=C(Cc1ccc(Cl)c(Cl)c1)Nc1ccc(SC(F)F)cc1 | 25.1% (active)
Cc1ccc(-c2nnc(SCC(=O)Nc3ccc(Oc4ccccc4)cc3)n2Cc2ccco2)cc1 | 18.5% (active)
C[C@@H]1CN([C@H](C)CO)C(=O)c2cc(-c3ccc(F)cc3)cnc2O[C@H]1CN(C)C(=O)c1ccc(F)cc1 | 8.52% (inactive)
Cc1ccc(S(=O)(=O)NCCSc2ccccc2)cc1[N+](=O)[O-] | 7.81% (inactive)
Cn1c(=O)c2c(nc(N/N=C/c3cccs3)n2Cc2ccc(Br)cc2)n(C)c1=O | -12% (inactive)
COc1ccc(CC(N)c2csc(NC(=O)NC(c3ccccc3)c3ccccc3)n2)cc1 (stereo unspecified) | 3.55% (inactive)
S=C(NCc1ccc(Cl)cc1)NC12CC3CC(CC(C3)C1)C2 | 11.1% (active)
CC(C)(C)c1ccc(S(=O)(=O)NCC2CCN(C(=O)C(=O)c3cc4ccccc4o3)CC2)cc1 | 15.1% (active)
O=C(Nc1ccc(C(=O)NCc2ccccc2Cl)cc1)C1=CSCCO1 | 4.43% (inactive)
CC1(Cc2cccc(C#N)c2)C(=O)Nc2ccc(-c3cccc(C(F)(F)F)c3)cc21 (stereo unspecified) | 16.4% (active)
CN(C)S(=O)(=O)c1cccc(NC(=O)COC(=O)C2(c3ccccc3F)CCCC2)c1 | 14.1% (active)
O=C(Nn1c(SCc2ccc([N+](=O)[O-])cc2)nc2ccccc2c1=O)c1ccc(F)cc1 | 16.4% (active)
COc1ccc(C(CNC(=O)c2cc(S(=O)(=O)Nc3cccc(C)c3)ccc2C)N2CCCC2)cc1 (stereo unspecified) | 2.1% (inactive)
COC(C(=O)Nc1ccc(S(=O)(=O)Nc2ccc(C)c(C)c2)cc1)c1ccccc1 (stereo unspecified) | 13.7% (active)
CC(C)(C)N1C(=O)[C@H]2[C@@H](c3ccc(Br)cc3)N3C(=O)N(c4cccc(Cl)c4)C(=O)[C@@]3(C)[C@H]2C1=O | 12.8% (active)
Cc1nnc(SCC(=O)Nn2cnnc2)s1 | 1% (inactive)
